Bioassay records: PubChem, several laboratories
Shown are actives, neighbours in structure and some others; about 3.8% of the full set was active somewhere.
MrgX1 PAM – positive allosteric modulators of MrgX1, primary screen, HEK293 cells, Fluo-4 calcium flux | AID 588675, 2011 | FDSS; stronger effect = higher value | B-score at 10 µM | 310,000 tested, 0.63% active;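 active = plate-corrected calcium response at least 3 library SD above typical, normal starting fluorescence, not activating the receptor alone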;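 also: compound read alongside a low EC10 to EC30 dose of BAM8-22 agonist; peak minus trough fluorescence over baseline measured at the second addition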
Target sequence (Q96LB2 whole entry, looked up): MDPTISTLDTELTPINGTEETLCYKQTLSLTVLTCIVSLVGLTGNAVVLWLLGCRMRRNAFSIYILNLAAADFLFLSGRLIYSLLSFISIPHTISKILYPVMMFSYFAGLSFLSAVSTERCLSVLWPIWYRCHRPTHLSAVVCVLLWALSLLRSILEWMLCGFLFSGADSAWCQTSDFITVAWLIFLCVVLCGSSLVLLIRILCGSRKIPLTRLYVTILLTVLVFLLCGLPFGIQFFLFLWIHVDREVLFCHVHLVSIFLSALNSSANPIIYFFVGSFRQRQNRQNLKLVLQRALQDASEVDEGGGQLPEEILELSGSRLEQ
MrgX1 antagonist – antagonists of human MrgX1 receptor, primary screen, HEK293 cells, Fluo-4 calcium flux; Mas-related G-protein coupled receptor member X1 (Homo sapiens), Q96LB2; BAM8-22 antagonism; stronger effect = lower value; B-score at 10 µM; 310,000 tested, 1.3% active; AID 588676, 2011;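 active = calcium-response B-score plate-corrected more than 3 library SD below zero, starting fluorescence within 5 deviations, no agonist response on first addition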;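 also: peak minus trough fluorescence over baseline after final BAM8-22 challenge near maximal dose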
RGS4 act – RGS4 potentiators or activators, primary screen, cell-based, HEK293 M3R inducible RGS4, calcium flux; carbachol calcium flux Fluo4; stronger effect = lower value; B-score at 10 µM; 310,000 tested, 0.92% active;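 active = B-score of the integrated calcium signal more than 4 SD below the library mean, with starting fluorescence not abnormally high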;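 also: negative B-score means reduced calcium response which marks RGS4 activation or potentiation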
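System: HEK293 FlpIn-TREx cells, stable M3R, doxycycline-inducible RGS4. Timing: overnight RGS4 induction, 30 min dye load 37 °C, 20 min compound RT. Also added: carbachol, ECmax concentration. Measured by: Fluo4 fluorescence kinetic imaging of calcium. Evaluation: integrated calcium ratio converted to B score.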
Lipid droplet – inhibitors of hepatocyte lipid droplet formation, primary screen, imaging, high-throughput imaging, BODIPY stain; AML12 mouse hepatocytes, oleate lipid droplets; inhibition, % at 6.5 µM; 240,000 tested, 0.4% active; AID 1656, 2009;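 active = lipid droplet intensity inhibited by at least 50%, with more than 500 cells counted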
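Material – mouse AML12 hepatocyte cell line, fixed after treatment · Compound dosing – one dose, 6.5 µM compound · Times – compound with oleate, overnight · Measured by – Image-based BODIPY and DAPI two-channel analysis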
RGS4 inh – RGS4 inhibitors, primary screen, cell-based, HEK293 M3R inducible RGS4, calcium flux; Regulator of G-protein signaling 4 (Homo sapiens), P49798; Fluo-4 calcium flux; stronger effect = higher value; triggered by carbachol at its EC20; B-score at 10 µM; 310,000 tested, 0.45% active; AID 463165, 2010;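 active = B-score, a plate-corrected calcium signal, over three deviations above library mean, with baseline fluorescence within five deviations of library mean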;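 also: RGS4 expression induced by doxycycline in cells with stable M3 receptor; B-score is computed from the integrated fluorescence ratio over baseline after carbachol; higher B-score means a larger calcium signal and so more RGS4 inhibition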
Target sequence (P49798 whole entry, looked up): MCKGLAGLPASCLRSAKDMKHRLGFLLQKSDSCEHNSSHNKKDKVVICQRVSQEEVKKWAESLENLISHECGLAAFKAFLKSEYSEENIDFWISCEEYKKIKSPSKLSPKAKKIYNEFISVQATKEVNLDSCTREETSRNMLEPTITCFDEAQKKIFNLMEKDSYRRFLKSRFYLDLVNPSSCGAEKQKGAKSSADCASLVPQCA
MrgX1 agonist – agonists of human MrgX1 receptor, primary screen, HEK293 cells, Fluo-4 calcium flux. Mas-related G-protein coupled receptor member X1 (Homo sapiens), Q96LB2. Fluo-4 calcium fluorescence, agonist mode; stronger effect = higher value. B-score at 10 µM. 310,000 tested, 0.44% active. AID 588627, 2011;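 active = calcium response B-score plate-corrected fluorescence ratio at least 3 library SD, with starting fluorescence B-score inside 5 SD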
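Test system: HEK293 cells stably expressing human MrgX1 receptor; amount: 15,000 cells per well; doses: compound delivered in addition one of three; times: overnight plating before 1 h dye loading; detection: Fluo-4 NW calcium-flux fluorescence, kinetic read; read-out basis: B-scored fluorescence response ratio; controls: positive and negative controls per plate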
Starred values were filed as active, the others as inactive; i = inactive; / = no result shown.

SMILES | MrgX1 PAM | MrgX1 antagonist | RGS4 act | Lipid droplet | RGS4 inh | MrgX1 agonist
O=C(c1ccccc1)C(CN1CCCC1)c1ccccc1 (centres undefined) | i | i | -8.36* | -2.2 | i | i
Oc1ccccc1-[n+]1c(-c2ccccc2)cc(-c2ccccc2)cc1-c1ccccc1 | 12.5* | i | -7.4* | / | i | i
O=C(CN1CCCCC1)c1ccc(F)cc1 | i | i | i | 7.5 | i | i
CCC1(c2ccc(N)cc2)CCC(=O)NC1=O (centres undefined) | i | i | i | / | i | i
O=[N+]([O-])[N-][n+]1cnn(Cc2ccc(Cl)cc2)c1 | i | i | i | 12.9 | i | i
C/C=C1/CC(C)C(C)(O)C(=O)OCC2CCN3CCC(OC1=O)C23 (centres undefined) | i | i | -8.22* | 5.3 | i | i
CC[C@@H]1C(=O)OC[C@@H]1Cc1cncn1C | 8.74* | i | / | / | / | i
Nc1ccccc1-[n+]1c(-c2ccccc2)cc(-c2ccccc2)cc1-c1ccccc1 | i | -7.32* | i | -2.5 | i | i
O=C1Nc2cc(C(=O)N3CCC4(CC3)OCCO4)ccc2NC1CSCc1cccc(F)c1 (centres undefined) | i | i | i | -2.5 | i | 42.2*
COc1ccc(C(=O)C2CN(C)CC2c2ccc(Cl)cc2)cc1 (centres undefined) | i | i | -7.25* | -6.5 | i | i
C=C1C(=O)O[C@@H]2C[C@@H](C)[C@@H]3C4OC4C(=O)[C@@]3(C)[C@@H](O)[C@H]12 (some centres undefined) | i | i | i | -2.4 | 5.15* | i
CNC(=O)NC(O)C(Cl)(Cl)Cl (centres undefined) | i | i | i | 4.1 | i | i
Clc1ccc2c(c1)C(OC1CN3CCC1CC3)c1ccccc1CS2 (centres undefined) | i | i | -8.62* | 18.0 | i | i
CC1COC2N=C(N[N+](=O)[O-])NC2O1 (centres undefined) | i | i | i | 8.0 | i | i
O=C1NC(=O)N(Cc2ccccc2Cl)C(=O)/C1=C/c1cccs1 | i | i | i | 12.8 | i | i
Cc1ccc(-c2cc(-c3ccc(C)cc3)[n+](-c3ccc(C(=O)O)cc3)c(-c3ccc(C)cc3)c2)cc1 | i | i | i | / | i | i
Cn1cnc(CCN)c1 | i | i | i | / | i | i
Cc1cc(O)c2c(c1)OC(C)(C)C1=C2CC(C)CC1 (centres undefined) | i | i | i | -8.2 | i | i
COc1ccc(CN2CCN(Cc3ccccc3F)CC2)cc1 | i | i | i | 2.3 | i | i
O=[N+]([O-])c1cc(O)c(O)c([N+](=O)[O-])c1 | i | -5.37* | / | / | / | i
Cc1ccc(C[n+]2c(-c3ccc(C)cc3)cc(-c3ccc(C)cc3)cc2-c2ccc(C)cc2)cc1 | i | -13.4* | -7.21* | / | i | i
COc1cc(/C=C2\C(=O)NC(=O)N(c3ccccc3)C2=O)c([N+](=O)[O-])cc1OC | / | / | / | -31.1 | / | /
COc1cc(N2CCOCC2)ccc1/C=C1\C(=O)NC(=O)N(Cc2ccc3c(c2)OCO3)C1=O | 11.8* | i | i | 2.8 | i | i
COc1ccc(Cl)cc1C(=O)C1CCCN(Cc2cnc(C)s2)C1 (centres undefined) | i | i | i | -11.2 | i | i
COC(=O)C1=C(c2cc3ccccc3o2)C[C@@H]2CC[C@H]1N2C(=O)NC(C)C | i | i | i | / | i | i
SMILES | MrgX1 PAM | MrgX1 antagonist | RGS4 act | Lipid droplet | RGS4 inh | MrgX1 agonist
Cc1c(C(=O)N2CCC3(CC2)OCCO3)oc2ccc(S(=O)(=O)N3CCCCC3)cc12 | i | -5.27* | i | -19.5 | i | i
Cc1ccc(-c2cc(-c3ccccc3)cc(-c3ccccc3)[n+]2-c2ccc(C(=O)O)cc2)cc1 | i | i | i | / | i | i
Cc1cccc(C)c1NC1=NCCCCS1 | i | i | i | 2.8 | i | i
O=P(Nc1cccnc1)(Oc1ccccc1Cl)Oc1ccccc1Cl | i | i | -8.41* | -16.1 | i | i
Cc1ccccc1-[n+]1c(-c2ccccc2)cc(-c2ccccc2)cc1-c1ccccc1 | i | -7.33* | -8.86* | / | i | i
CCCNC(=O)N1[C@H]2CC[C@@H]1C(C(=O)OC)=C(c1ccccc1)C2 | i | i | i | / | i | i
COc1ccc(OC)c(N2C(=O)/C(=C/c3ccco3)C(=O)NC2=S)c1 | i | i | i | / | i | i
CN1CCN(CCOC2c3ccccc3CSc3ccc(Cl)cc32)CC1 (centres undefined) | i | -9.38* | i | -3.8 | i | i
Cc1cccc(OP(=O)(Nc2cccnc2)Oc2cccc(C)c2)c1 | i | i | i | -8.7 | i | i
COP(=O)(OC)C(NC(=O)C(C)(C)C)=C(Cl)Cl | i | -5.77* | i | -6.4 | i | i
[O-]c1ccccc1-[n+]1c(-c2ccccc2)cc(-c2ccccc2)cc1-c1ccccc1 | 8.34* | i | i | / | i | i
Cc1cc(C=C2C(=O)N(C)C(=S)N(C)C2=O)c(C)n1C1CCCCC1 | i | i | i | / | i | 47*
Cc1cc(OC(=O)c2cccs2)c2c3c(c(=O)oc2c1)CCCC3 | i | i | -7.34* | -19.1 | i | i
CC(=O)c1ccc2c(c1)C1C(Cl)C(Sc3ccccc3[N+](=O)[O-])CC1C(c1ccccc1[N+](=O)[O-])N2 (centres undefined) | i | i | -7.89* | -17.6 | i | i
CCN(CCO)c1ccc(N=Cc2c(O)n(C)c(=S)[nH]c2=O)cc1 | i | i | i | 11.1 | i | 43.3*
COc1ccccc1N1CCN(Cc2cccc(Br)c2)CC1 | i | i | i | -0.1 | i | i
O=C1NC(=O)N(c2ccc3c(c2)OCO3)C(=O)/C1=C/c1ccsc1 | i | i | i | 25.9 | i | i
